Screening data deposited in PubChem by several laboratories.
Rows were chosen to be rich in hits. Some 5.1% of all compounds tested hit in one or more screens of this group.
STAT3 blocker – STAT3 signaling inhibition; U3A cells, IL-6 STAT3-luciferase reporter, luminescence; host cell line lacks STAT1; inhibition, % at 5.5 µM; actives 0.89% (n = 190,000); AID 862;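 active means inhibition above the mean inhibition across all screened compounds plus 3 SD, cut at about 44% in these data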;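 further: 0% = DMSO only wells and 100% = 100 µM nifuroxazide control wells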
APP 5'UTR act – activates APP 5'UTR luciferase reporter. SH-SY5Y APP 5'UTR luciferase reporter, luminescence; zero percent = DMSO vehicle wells. actives 1% (n = 190,000). activation, % at 2 µM;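 active means activation above a set limit, based on mean plus 3 SD of controls, cut at about 140% in these data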
STAT3 activator – activators of IL-6 induced STAT3 signaling. U3A cells, IL-6 STAT3-luciferase reporter, luminescence; 100% = signal with IL-6 EC80 alone. activation (% of control), % at 5.6 µM. actives 0.91% (n = 190,000). AID 871;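 active means activation above the screen-wide mean of compound activation plus 3 SD, cut at about 130% in these data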;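 further: 0% = background luminescence of wells with medium and substrate only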
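Detection: reporter luminescence signal / Assay system: STAT1-lacking human U3A cells, STAT3 luciferase reporter / Incubation: compound pre-incubation 1 h before IL-6, then 6 h stimulation at 37 °C / Control set: IL-6-only high control / Read-out: % activation relative to IL-6 control / Probe or stimulus: Interleukin-6, 33 ng/mL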
STAT1 inh – reduces IFN-gamma driven STAT1 reporter signal. NIH 3T3 STAT1-luciferase reporter, luminescence. inhibition, % at 5.5 µM. actives 0.35% (n = 200,000). AID 920;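 active means inhibition above a set limit, the mean inhibition across all tested compounds plus 3 SD, cut at about 34% in these data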;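 further: 0% = IFN-gamma with DMSO and 100% = IFN-gamma with 300 µM nifuroxazide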
STAT1 act – STAT1 signaling activation; NIH 3T3 STAT1-luciferase reporter, IFN-gamma, luminescence; 100% = IFN-gamma alone, no compound; activation (% of control), % at 5.5 µM; actives 2.6% (n = 200,000);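 active means activation above the screen-wide mean activation plus 3 SD, cut at about 130% in these data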;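 further: raw ratio to IFN-gamma control signal so 100% means no change and 0% no light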
NF-kB expr up – raises NF-kB expression in human neuronal cells; NF-kB reporter expression; active compounds read high; fold change at 12.5 µM; actives 1.6% (n = 190,000); AID 1239; in the data active means fold change above about 3.3
Starred values were filed as active, the others as inactive; x = no result given.

SMILES	STAT3 blocker	APP 5'UTR act	STAT3 activator	STAT1 inh	STAT1 act	NF-kB expr up
C=CCN1C(=O)N/C(=C/c2ccc(N3CCOCC3)o2)C1=O	17.5	-88.5	84.3	25.1	78.2	0.44
Cn1cc(C(=O)NCc2ccc(F)cc2)cn1	7.6	-5.9	97.8	3.8	98.0	1.2
CCOC(=O)Cc1csc(NC(=O)CC)n1	10.2	-22.7	94.5	4.9	95.5	1.13
CCn1c(SCC(=O)NCc2ccco2)nc2ccccc2c1=O	5.5	-11.5	97.3	3.4	95.1	1.06
COc1ccc(C2CC(c3c(O)cc(C)oc3=O)=NCCS2)c(OC)c1 (centres undefined)	-66.4	-93.1	163.8*	-38.2	136.4*	5.8*
CCc1ccc(/C=N\NC(=O)c2ccc(Br)o2)s1	-12.7	49.9	108.9	-48.9	146.0*	2.92
COc1ccc2c(CC(=O)Nc3ncc(C)s3)coc2c1	7.3	89.0	98.6	-43.8	140.9*	1.17
COc1cc(Cl)cc(/C=C/c2ccc3ccccc3n2)c1OC(C)=O	-13.2	154.6*	108.4	7.4	95.1	1.06
Cc1ccc(-c2nn(-c3ccccc3)cc2CSC(=N)N)cc1	-3.3	16.1	102.9	-2.5	102.3	4.9*
CCCn1c2ccc(/C(C)=N\O)cc2c2cc(/C(C)=N/O)ccc21	8.9	-12.7	95.6	-11.7	110.7	1.33
N#Cc1cccc(S(=O)(=O)NCC(=O)OCC(=O)c2ccc[nH]2)c1	-1.6	1.6	104.5	-8.0	105.6	1.11
COc1ccc(C(=O)NC(=O)Nc2ncccc2C)cc1	13.5	16.2	88.8	-30.5	124.2	1.76
O=C(Nc1ccc2oc(-c3ccccc3)nc2c1)c1cccnc1	18.0	52.8	87.6	-14.1	112.8	1.07
Cc1nn(-c2cccc(C(F)(F)F)c2)c(Cl)c1/C=N/Nc1cccc(C(=O)O)c1	17.6	158.8*	85.1	-6.3	105.7	8.01*
CC(C)(C)C(=O)c1sc(Nc2ccccc2)nc1N	-9.3	64.5	109.9	-53.7	149.5*	3.84*
Cc1cc(-c2nc3ccccc3[nH]2)ccc1N	28.6	107.2	79.0	-19.8	115.7	4.96*
CCCC1=Nc2cc(C(=O)NCCCOC(C)C)ccc2Sc2ccccc21	8.1	-1.6	98.0	10.0	90.8	1.11
Cc1ccc(S(N)(=O)=O)cc1NC(=O)/C=C/c1ccc2c(c1)OCO2	3.2	6.7	100.2	3.5	95.6	1.32
Cc1ccc(CN2CN(S(=O)(=O)c3cccs3)c3nc4ccccc4nc32)cc1	11.8	5.6	97.5	-53.4	141.5*	6.43*
O=C(Nc1ccccc1)N1CC=C(c2ccccc2)CC1	19.2	55.7	86.9	-48.3	144.7*	2.24
CC(C)n1c(/C=C/c2ccccc2)nc2ccccc21	9.3	50.8	91.0	-14.2	112.9	1.45
Clc1ccccc1-c1nc(-c2ccccc2)n[nH]1	-14.0	109.2	120.1	-34.9	131.9*	4.05*
O=C(CN(Cc1ccccc1)C(=O)c1cccc([N+](=O)[O-])c1)Nc1c(Cl)cc(Cl)cc1Cl	-10.9	20.6	107.0	1.6	98.6	0.93
CCCCN1C=CC(=C2N=c3cccc([N+](=O)[O-])c3=N2)C=C1	-4.7	28.1	104.1	-12.6	111.1	1.01
O=C(O)c1cccc(-c2nc3ccccc3[nH]2)c1	65.2*	14.6	44.5	54.9*	50.1	1.73
SMILES	STAT3 blocker	APP 5'UTR act	STAT3 activator	STAT1 inh	STAT1 act	NF-kB expr up
NNc1ncnc2c1cnn2-c1ccccc1	-9.8	-5.5	109.3	0.0	100.0	0.76
COc1ccc(CCNC(=O)C(NS(=O)(=O)c2ccc3c(c2)CCN3C(C)=O)C(C)C)cc1OC (centres undefined)	6.6	-12.1	99.5	2.2	98.4	x
O=C(c1cc(COc2ccc3ncccc3c2)on1)N1CCCC(O)C1 (centres undefined)	19.1	3.9	87.0	22.7	78.2	0.96
CC(=O)c1ccc(NC(=O)C2CCCN(S(=O)(=O)c3c(C)[nH]c(=O)[nH]c3=O)C2)cc1 (centres undefined)	5.7	3.5	96.8	5.3	92.9	1.37
Cc1ccc(/C=C/C(=O)Nc2nc3ccccc3[nH]2)cc1	-15.3	179.7*	114.7	-32.0	128.6*	2.05
CCOc1ccc(C2=NNC(c3cccs3)=Nc3ccc(OC)cc32)cc1	-3.2	7.8	105.9	2.2	100.2	6.43*
COc1ccc(C)cc1S(=O)(=O)Nc1ccc2c(c1)OCO2	-0.8	8.4	102.7	1.8	96.6	1.24
N#CCC(=O)N/N=C1\CCCCC1C1CCCCC1 (centres undefined)	13.0	13.3	92.9	-3.5	103.2	0.96
CCOC(=O)NC(O)C(=O)c1cccs1 (centres undefined)	2.8	10.6	102.5	-4.8	104.4	1.37
C/C(CC(=O)NC1CCCCC1)=N\NC(=O)c1ccccn1	0.3	156.3*	103.7	-34.5	130.1*	1
CCS(=O)(=O)N1Cc2ccccc2CC1C(=O)Nc1nc(C)cs1 (centres undefined)	11.9	104.2	90.8	-35.9	134.4*	1.05
COc1ccc2c(c1OC)C(=O)N1c3ccccc3C(=O)N(c3ccccc3)C21 (centres undefined)	49.0*	-8.2	61.4	52.8*	51.4	0.28
COc1cc(NC(=S)NN2CCN(C)CC2)cc(OC)c1	10.1	17.0	99.1	1.0	92.7	1.13
COC(=O)c1c(C)[nH]c(C(=O)/C=C/c2ccccc2)c1C	29.1	120.6	77.4	-44.9	140.1*	1.55
Cc1ccc(C)c(Cn2c(C(=O)OC(C)C)cc3c2ccn3C)c1	11.2	1.4	94.0	7.5	93.2	0.9
Cc1cnc(NC(=O)CCCSc2nc3ccccc3s2)s1	-31.2	-8.0	135.3*	1.1	99.0	0.98
CN(C)n1cnc2ccsc2c1=O	11.5	-8.0	98.9	-1.3	99.5	1.55
CC(Sc1nnc2ccccn12)C(N)=O (centres undefined)	1.3	12.7	103.9	-4.6	103.9	1.18
O=C(CSc1ncnc2ccccc12)c1ccc2c(c1)OCCO2	15.0	124.8	86.2	-25.2	123.1	2.25
O=C(NCCOc1ccccc1)c1cc2ccccc2o1	7.4	95.8	96.1	-25.8	123.8	4.44*
CCC(=O)Nc1cccc(-c2cc3ccccc3oc2=O)c1	4.2	39.8	100.9	-37.6	133.5*	0.6
O=C(COc1ccc(Br)cc1Cl)NC1CCCCC1	-3.8	77.0	107.6	-43.1	138.1*	3.45*
CC1=Nc2cc([N+](=O)[O-])ccc2NC(C)(C)C1	-6.8	135.5*	105.2	-2.4	102.3	1.09
CCCCCCN1C=CC(=C2C(=O)c3ccccc3C2=O)C=C1	99.7*	48.4	16.4	81.0*	24.1	1.32
O=C(Nc1ccccc1F)c1ccco1	4.2	12.9	98.3	-5.0	102.8	0.96
CN(C)CCCN=c1cc(-c2ccccc2)oc2ccc(Cl)cc12	-1.4	128.6	104.2	-53.5	148.2*	1.5
O=C(CCN1C(=O)c2ccccc2C1=O)CN1CCOCC1	11.1	-6.1	95.0	1.9	96.3	1.19
Nc1ccc2c(c1)OC1(CCCCC1)O2	-32.1	22.0	134.7*	-5.8	103.3	0.97
CC(C)/C=N/NC(=O)c1ccc(Cl)cc1	5.3	7.2	98.8	-9.1	108.1	1.3
